Test results from ChEMBL document CHEMBL1275408, “A chemical genomic screen in Saccharomyces cerevisiae reveals a role for diphthamidation of translation elongation factor 2 in inhibition of protein synthesis by sordarin” (2008).
Activity calls are given as the source filed them. The calls are words filed in the database; no cut-off is given here.

What was measured:
Saccharomyces cerevisiae [1] = test: Antifungal activity against Saccharomyces cerevisiae BY4741 harboring deletion mutation in dph5 gene at 100 ng/ml by plate assay; assay type: functional, organism-based
Summary of the method: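 Spot test on solid SC glucose plates with or without 100 ng/ml sordarin. Drops of 10^5 cells plus 10-fold serial dilutions of each dph deletion strain were spotted alongside the parental strain. Plates were incubated at 28°C for 6 days and imaged every 24 h.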

Saccharomyces cerevisiae [2] = test: Antifungal activity against Saccharomyces cerevisiae BY4741 harboring YBR099C mutation by spectrophotometry; assay type: functional
Summary of the method: (§1)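 Haploid MATa BY4741 KanMX4 deletion strains pinned from frozen stocks into YPD + G418 (150 mg/liter), grown 3 days at 28°C to confluence, then pin-replicated into SC liquid with no drug or sordarin derivative GM193663 (2 ng/ml sensitivity; 62.5 ng/ml resistance). 28°C, OD595 read every 24 h for 5 days; growth scored relative to wild type on same plate and to untreated mutant.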

Saccharomyces cerevisiae [3] = test: Antifungal activity against Saccharomyces cerevisiae BY4741 harboring YLR202C mutation in unknown gene by spectrophotometry; assay type: functional
Summary of the method: (§2)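 Deletion strains from the nonessential haploid MATa BY4741 collection (KanMX4 replacement) were grown in YPD with G418 at 28°C for 3 days, then pinned into liquid SC with or without sordarin derivative GM193663 (2 ng/ml for sensitivity, 62.5 ng/ml for resistance). Cultures were kept at 28°C and read at OD595 every 24 h for 5 days. Growth was scored against wild type on the same plate and against the drug-free control. Hits were retested at least in duplicate.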

Saccharomyces cerevisiae [4] = test: Antifungal activity against Saccharomyces cerevisiae BY4741 harboring MUP3 YHL036W mutant gene by spectrophotometry; assay type: functional; summary of the method: as §1
Saccharomyces cerevisiae [5] = test: Antifungal activity against Saccharomyces cerevisiae BY4741 harboring MGT1 YDL200C mutant gene by spectrophotometry; assay type: functional
Summary of the method: (§3)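 Screen of BY4741 KanMX4 deletion strains pre-grown 3 days at 28°C in YPD with G418 (150 mg/liter), then pinned into liquid SC containing GM193663. The sensitivity screen used 2 ng/ml; the resistance screen used 62.5 ng/ml, with validation at 62.5, 125 and 500 ng/ml. OD595 was read every 24 h over 5 days at 28°C. Growth was scored relative to wild type and to drug-free controls. Retests were at least in duplicate.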

Saccharomyces cerevisiae [6] = test: Antifungal activity against Saccharomyces cerevisiae BY4741 harboring YLR143W mutation in unknown gene by spectrophotometry; assay type: functional; summary of the method: as §2
Saccharomyces cerevisiae [7] = test: Antifungal activity against Saccharomyces cerevisiae BY4741 harboring DAL7 YIR031C mutant gene by spectrophotometry; assay type: functional; summary of the method: as §3
Saccharomyces cerevisiae [8] = test: Antifungal activity against Saccharomyces cerevisiae BY4741 harboring FYV1 YDR024W mutant gene by spectrophotometry; assay type: functional; summary of the method: as §3
Saccharomyces cerevisiae [9] = test: Antifungal activity against Saccharomyces cerevisiae BY4741 harboring YKL098W mutation in unknown gene by spectrophotometry; assay type: functional; summary of the method: as §2
Saccharomyces cerevisiae [10] = test: Antifungal activity against Saccharomyces cerevisiae BY4741 harboring THI20 YOL055C mutant gene by spectrophotometry; assay type: functional; summary of the method: as §1
Saccharomyces cerevisiae [11] = test: Antifungal activity against Saccharomyces cerevisiae BY4741 harboring MRH1 YDR033W mutant gene by spectrophotometry; assay type: functional; summary of the method: as §3
Saccharomyces cerevisiae [12] = test: Antifungal activity against Saccharomyces cerevisiae BY4741 harboring MRP21 YBL090W mutant gene by spectrophotometry; assay type: functional; summary of the method: as §3
Saccharomyces cerevisiae [13] = test: Antifungal activity against Saccharomyces cerevisiae BY4741 harboring MRPL24 YMR193W mutant gene by spectrophotometry; assay type: functional; summary of the method: as §1
Saccharomyces cerevisiae [14] = test: Antifungal activity against Saccharomyces cerevisiae BY4741 harboring RPL21A YBR191W mutant gene by spectrophotometry; assay type: functional; summary of the method: as §1
Saccharomyces cerevisiae [15] = test: Antifungal activity against Saccharomyces cerevisiae BY4741 harboring SEM1 YDR363W-A mutant gene by spectrophotometry; assay type: functional; summary of the method: as §1
Saccharomyces cerevisiae [16] = test: Antifungal activity against Saccharomyces cerevisiae BY4741 harboring ADY3 YDL239C mutant gene by spectrophotometry; assay type: functional; summary of the method: as §3
Saccharomyces cerevisiae [17] = test: Antifungal activity against Saccharomyces cerevisiae BY4741 harboring NOT5 YPR072W mutant gene assessed as reduction in fungal growth at 2 ng/ml by spectrophotometry; assay type: functional, organism-based
Summary of the method: (§4)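 Deletion strains (BY4741 background) pre-grown 3 days at 28°C in YPD + G418 (150 mg/liter), then pin-replicated into SC liquid containing 2 ng/ml GM193663 or no drug. 28°C, OD595 every 24 h over 5 days; growth scored against wild type on same plate and against drug-free mutant control; hits retested at least in duplicate at 2 ng/ml.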

Saccharomyces cerevisiae [18] = test: Antifungal activity against Saccharomyces cerevisiae BY4741 harboring deletion mutation in dph3 gene at 300 to 500 ng/ml after 24 hrs by liquid growth assay; assay type: functional
Saccharomyces cerevisiae [19] = test: Antifungal activity against Saccharomyces cerevisiae BY4741 harboring YDR020C mutation in unknown gene by spectrophotometry; assay type: functional; summary of the method: as §1
Saccharomyces cerevisiae [20] = test: Antifungal activity against Saccharomyces cerevisiae BY4741 harboring DIA4 YHR011W mutant gene by spectrophotometry; assay type: functional; summary of the method: as §3
Saccharomyces cerevisiae [21] = test: Antifungal activity against Saccharomyces cerevisiae BY4741 harboring MOH1 YBL049W mutant gene by spectrophotometry; assay type: functional; summary of the method: as §3
Saccharomyces cerevisiae [22] = test: Antifungal activity against Saccharomyces cerevisiae BY4741 harboring RSM19 YNR037C mutant gene by spectrophotometry; assay type: functional; summary of the method: as §1
Saccharomyces cerevisiae [23] = test: Antifungal activity against Saccharomyces cerevisiae BY4741 harboring NAT3 YPR131C mutant gene by spectrophotometry; assay type: functional; summary of the method: as §1
Saccharomyces cerevisiae [24] = test: Antifungal activity against Saccharomyces cerevisiae BY4741 harboring YBL100C mutation assessed as reduction in fungal growth at 2 ng/ml by spectrophotometry; assay type: functional, organism-based; summary of the method: as §4
Saccharomyces cerevisiae [25] = test: Antifungal activity against Saccharomyces cerevisiae BY4741 harboring HEM14 YER014W mutant gene assessed as reduction in fungal growth at 2 ng/ml by spectrophotometry; assay type: functional, organism-based
Summary of the method: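 Haploid BY4741 KanMX4 deletion strains pre-grown in YPD with G418 (150 mg/liter) for 3 days at 28°C. They were then pin-replicated into liquid SC with sordarin derivative GM193663 at 2 ng/ml, or without drug. Plates were incubated at 28°C and OD595 read every 24 h for 5 days. Growth was scored against wild type on the same plate and against the drug-free mutant. Hits were retested at least in duplicate.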

Saccharomyces cerevisiae [26] = test: Antifungal activity against Saccharomyces cerevisiae BY4741 harboring DSK2 YMR276W mutant gene by spectrophotometry; assay type: functional; summary of the method: as §3
Saccharomyces cerevisiae [27] = test: Antifungal activity against Saccharomyces cerevisiae BY4741 harboring SHU2 YDR078C mutant gene by spectrophotometry; assay type: functional; summary of the method: as §1
Saccharomyces cerevisiae [28] = test: Antifungal activity against Saccharomyces cerevisiae BY4741 harboring STE1 YDR410C mutant gene by spectrophotometry; assay type: functional; summary of the method: as §1
Saccharomyces cerevisiae [29] = test: Antifungal activity against Saccharomyces cerevisiae BY4741 harboring YLR125W mutation in unknown gene by spectrophotometry; assay type: functional; summary of the method: as §2
Saccharomyces cerevisiae [30] = test: Antifungal activity against Saccharomyces cerevisiae BY4741 harboring DOC1 YGL240W mutant gene by spectrophotometry; assay type: functional; summary of the method: as §3
Saccharomyces cerevisiae [31] = test: Antifungal activity against Saccharomyces cerevisiae BY4741 harboring RPS11A YDR025W mutant gene by spectrophotometry; assay type: functional; summary of the method: as §1
Saccharomyces cerevisiae [32] = test: Antifungal activity against Saccharomyces cerevisiae BY4741 harboring RAM1 YDL090C mutant gene by spectrophotometry; assay type: functional; summary of the method: as §1
Saccharomyces cerevisiae [33] = test: Antifungal activity against Saccharomyces cerevisiae BY4741 harboring PTP3 YER075C mutant gene by spectrophotometry; assay type: functional; summary of the method: as §1
Saccharomyces cerevisiae [34] = test: Antifungal activity against Saccharomyces cerevisiae BY4741 harboring IBD2 YNL164C mutant gene by spectrophotometry; assay type: functional; summary of the method: as §3

CO[C@H]1[C@@H](O)[C@H](O)[C@H](OC[C@@]23C[C@@H]4[C@H](C)CC[C@H]4[C@@]4(C=O)CC2C=C(C(C)C)[C@@]34C(=O)O)O[C@@H]1C [SORDARIN]
MIC (Saccharomyces cerevisiae [1]): inactive | MIC (Saccharomyces cerevisiae [2]): > 0.5 µg/mL | MIC (Saccharomyces cerevisiae [3]): > 0.5 µg/mL | MIC (Saccharomyces cerevisiae [4]): > 0.5 µg/mL | MIC (Saccharomyces cerevisiae [5]): > 0.125 µg/mL | MIC (Saccharomyces cerevisiae [6]): > 0.5 µg/mL | MIC (Saccharomyces cerevisiae [7]): > 0.125 µg/mL | MIC (Saccharomyces cerevisiae [8]): > 0.5 µg/mL | MIC (Saccharomyces cerevisiae [9]): > 0.5 µg/mL | MIC (Saccharomyces cerevisiae [10]): > 0.5 µg/mL | MIC (Saccharomyces cerevisiae [11]): > 0.125 µg/mL | MIC (Saccharomyces cerevisiae [12]): > 0.5 µg/mL | MIC (Saccharomyces cerevisiae [13]): > 0.125 µg/mL | MIC (Saccharomyces cerevisiae [14]): > 0.125 µg/mL | MIC (Saccharomyces cerevisiae [15]): > 0.125 µg/mL | MIC (Saccharomyces cerevisiae [16]): > 0.0625 µg/mL | Activity (Saccharomyces cerevisiae [17]): Active | Activity (Saccharomyces cerevisiae [18]): 50% | MIC (Saccharomyces cerevisiae [19]): > 0.5 µg/mL | MIC (Saccharomyces cerevisiae [20]): > 0.0625 µg/mL | MIC (Saccharomyces cerevisiae [21]): > 0.5 µg/mL | MIC (Saccharomyces cerevisiae [22]): > 0.5 µg/mL | MIC (Saccharomyces cerevisiae [23]): > 0.0625 µg/mL | Activity (Saccharomyces cerevisiae [24]): Active | Activity (Saccharomyces cerevisiae [25]): Active | MIC (Saccharomyces cerevisiae [26]): > 0.5 µg/mL | MIC (Saccharomyces cerevisiae [27]): > 0.5 µg/mL | MIC (Saccharomyces cerevisiae [28]): > 0.125 µg/mL | MIC (Saccharomyces cerevisiae [29]): > 0.125 µg/mL | MIC (Saccharomyces cerevisiae [30]): > 0.5 µg/mL | MIC (Saccharomyces cerevisiae [31]): > 0.0625 µg/mL | MIC (Saccharomyces cerevisiae [32]): > 0.5 µg/mL | MIC (Saccharomyces cerevisiae [33]): > 0.125 µg/mL | MIC (Saccharomyces cerevisiae [34]): > 0.5 µg/mL
